From ChEMBL document CHEMBL4373670, “Selective in vitro anti-cancer activity of non-alkylating minor groove binders” (Medchemcomm, 2019)
The source made the active and inactive calls. The rule behind the calls is not given here.

Tests used:
[1] = tested on: HCT-116; assay: Induction of DNA damage in human HCT116 cells assessed as increase in p53 expression at 0.25 uM to 1 uM incubated for 24 hrs by Western blot analysis; format: functional, cell-based
Procedure, shortened: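 HCT116 cells were treated for 24 h and lysed in RIPA buffer. 40 µg lysate was run on 15% SDS-PAGE and transferred to nitrocellulose. Blots were probed for phospho-S139 γH2AX (9F3, 1:1000), p53 (DO-1, 1:1000) and β-actin (C4, 1:40 000), then detected with HRP secondaries and ECL.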

[2] = tested on: HCT-116; assay: Induction of DNA damage in human HCT116 cells assessed as increase in gammaH2AX phosphorylation at ser139 at 0.25 uM to 1 uM incubated for 24 hrs by Western blot analysis

SMILES: COc1cccc2c1C(=O)c1c(O)c3c(c(O)c1C2=O)C[C@@](O)(C(=O)CO)C[C@@H]3O[C@H]1C[C@H](N)[C@H](O)[C@H](C)O1
- Activity [1]: Active
- Activity [2]: Active
